Data set [1] has as its system Nucleic Acid. Description: Binding affinity to human d[G3(T2AG3)3] G-quadruplex DNA in LiCl+ Na+ buffer by CD spectroscopy. Type of data set: nucleic-acid assay. In short, it runs like this:
(§1)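 CD titration of preformed Hum21 G4DNA (4 μM) in 100 mM LiCl, 10 mM sodium cacodylate, 0.1 mM EDTA, pH 7.4. Ligand was added stepwise from 0 to 160 μM in 20 μM steps. Peaks at 250 and 295 nm and the induced CD band were monitored.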

The subject of data set [2] is Nucleic Acid. Description: Binding affinity to human d[G3(T2AG3)3] G-quadruplex DNA assessed as change in structure in CD spectral profile in 100 mM KCl buffer by CD spectroscopy. Type of data set: nucleic-acid assay. The method in brief:
(§2)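 CD spectral titration of preformed Hum21 G4DNA (4 μM) in 10 mM Tris-HCl, 100 mM KCl, 0.1 mM EDTA, pH 7.4. Ligand was added at 0–160 μM in 20 μM increments. The induced CD band was followed.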

The subject of data set [3] is Nucleic Acid. Description: Binding affinity to human d[G3(T2AG3)3] G-quadruplex DNA assessed as change in melting temperature at 20 uM in KCl buffer. Type of data set: nucleic-acid assay. In short, it runs like this: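 CD melting of preformed Hum21 G4DNA (2 μM) in 10 mM Tris-HCl, 100 mM KCl, 0.1 mM EDTA, read at 292 nm. Ligand added at r = 10. ΔTm is bound minus free Tm, average of two runs.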

Data set [4] concerns Nucleic Acid. In words: Binding affinity to human d[G3(T2AG3)3] G-quadruplex DNA assessed formation of G-quadruplex parallel strands in 100 mM KCl buffer by CD spectroscopy. Type of data set: nucleic-acid assay. In short, it runs like this:
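Hum21 (4 μM strand) was heated at 90 °C for 5 min together with ligand (40 μM), then cooled slowly in 100 mM KCl buffer (10 mM Tris-HCl, 0.1 mM EDTA, pH 7.4). CD spectra were recorded to assign parallel or antiparallel topology.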

For data set [5], the system named is Nucleic Acid. Description: Binding affinity to human d[G3(T2AG3)3] G-quadruplex DNA assessed as change in structure in CD spectral profile in LiCl+ Na+ buffer by CD spectroscopy. Type of data set: nucleic-acid assay. The method in brief: as §1
For a further data set, the system named is HEK-293T. Description: Cytotoxicity in transformed HEK293T cells incubated for 6 to 48 hrs by MTT assay. The following applies: Homo sapiens. Type of data set: functional, cell-based. In short, it runs like this:
(§3)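 HEK293 and HEK293T cells were seeded at 8.0 × 10³/well and run as in the short-term MTT protocol: treatment in 0.2% FBS, then medium change and 595 nm formazan read-out. Figure data reflect 48 h exposure, six replicates per point.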
Background: Tetrazolium assays rely on reduction of a dye to a coloured formazan, in cell work by metabolically active cells.

In data set [6] the test system is Nucleic Acid. In words: Binding affinity to human d[G3(T2AG3)3] G-quadruplex DNA assessed as change in melting temperature at 10 uM in LiCl-Na buffer. Type of data set: nucleic-acid assay. In short, it runs like this: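 CD melting of Hum21 G4DNA (4 μM strand) preformed by heating at 90 °C for 5 min then slow cooling over 24 h in 100 mM LiCl, 10 mM sodium cacodylate, 0.1 mM EDTA, pH 7.4. Ligand added at [ligand]/[DNA] r = 5. Melting followed at 295 nm. ΔTm is ligand-bound minus free Tm, average of two runs.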

In data set [7] the test system is Nucleic Acid. In words: Binding affinity to human d[G3(T2AG3)3] G-quadruplex DNA assessed as change in melting temperature at 20 uM in KCl buffer using compound which is heated to 90 degC for 5 mins followed by slow cooling. Type of data set: nucleic-acid assay. The method in brief:
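Hum21 (2 μM) was folded in KCl buffer (10 mM Tris-HCl, 100 mM KCl, 0.1 mM EDTA) with ligand present at r = 10, by heating to 90 °C for 5 min and cooling slowly. CD melting was read at 266 nm. ΔTm is taken against free G4DNA, mean of two experiments.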

Data set [8] addresses Telomerase reverse transcriptase (Homo sapiens, UniProt O14746). Description: Inhibition of telomerase extracted from human A549 cells by TRAP-LIG assay. Type of data set: cell-free. The method in brief: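 Three-step TRAP-LIG assay with A549 protein extract (500 ng/sample) and TS primer in TRAP buffer (pH 8.3, 68 mM KCl), ligand at 5–60 μM. Elongation ran at 30 °C for 10 min. Ligand was then removed on a spin column. PCR with ACX primer ran 30 cycles. Products were resolved on 10% PAGE and read by phosphorimager. IC50 is the mean of three experiments.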

The subject of data set [9] is Nucleic Acid. Description: Binding affinity to human d[G3(T2AG3)3] G-quadruplex DNA assessed as change in structure in CD spectral profile in LiCl buffer by CD spectroscopy. Type of data set: nucleic-acid assay. The method in brief: (§4)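 Hum21 G4DNA (4 μM strand) was preformed in 10 mM Tris-HCl with 100 mM LiCl and 0.1 mM EDTA, pH 7.4. It was then titrated with ligand and CD spectra were recorded.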

A further data set deals with HEK293. Description: Cytotoxicity in HEK293 cells incubated for 6 to 48 hrs by MTT assay. Type of data set: cell-based. The following applies: human. In short, it runs like this:
as §3

Data set [10] concerns Nucleic Acid. Description: Binding affinity to human d[G3(T2AG3)3] G-quadruplex DNA in LiCl buffer by CD spectroscopy. Type of data set: nucleic-acid assay. The method in brief: as §4
Data set [11] relates to HeLa. In words: Cytotoxicity in human HeLa cells at 4 uM up to 15 days by […]. Type of data set: functional. The method in brief:
(§5)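 Long-term proliferation: HeLa, A549 or NIH3T3 cells were seeded at 5.0 × 10⁴/well. They were exposed to 4 μM ligand, or 0.1% DMSO as vehicle, every 5 days. Cells were counted and reseeded at half the population over 15 days, and population versus time was plotted.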

Data set [12] concerns Nucleic Acid. Description: Induction of topology changes in human d[G3(T2AG3)3] G-quadruplex DNA in 100 uM KCl buffer by EMSA method. Type of data set: nucleic-acid assay. The note with it: in the assay text read “100 mM KCl” for “100 uM KCl”. The method in brief: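 5′-32P-labelled Hum21 G4DNA (5 μM) was used under two conditions. In one, it was preformed in 100 mM KCl and then given ligand (25 μM). In the other, it was folded with ligand (15–60 μM) by heating at 90 °C for 5 min and slow cooling in 100 mM KCl. Samples were run on native polyacrylamide gel with a dT20 mobility marker.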
A general note: In EMSA bound probe runs differently from free probe, usually more slowly.

Data set [13] concerns NIH3T3. Description: Cytotoxicity in mouse NIH/3T3 cells incubated for 6 to 48 hrs by MTT assay. Type of data set: cell-based. In short, it runs like this: (§6)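 HeLa, A549 or NIH3T3 cells (15.0 × 10³/well) were grown 24 h to 70% confluency. Ligand was applied at various concentrations in 0.2% FBS for 6 or 48 h at 37 °C. Medium was then replaced with DMEM/10% FBS and growth continued 42 h. MTT was added for 4 h and formazan dissolved in DMSO. Absorbance read at 595 nm, in triplicate, viability normalized to untreated cells.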

Data set [14] deals with HeLa. In words: Cytotoxicity in human HeLa cells incubated for 6 to 48 hrs by MTT assay. Type of data set: functional, cell-based. In short, it runs like this:
as §6

In data set [15] the test system is Nucleic Acid. Description: Binding affinity to human d[G3(T2AG3)3] G-quadruplex DNA assessed as change in melting temperature at 20 uM in NaCl buffer. Type of data set: nucleic-acid assay. The method in brief: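 CD melting at 295 nm of Hum21 G4DNA (2 μM strand) preformed in 10 mM Tris-HCl, 100 mM NaCl, 0.1 mM EDTA. Ligand at r = 10. ΔTm is complexed minus free Tm, mean of two experiments.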

Data set [16] concerns A549. Description: Cytotoxicity in human A549 cells incubated for 6 to 48 hrs by MTT assay. Type of data set: functional, cell-based. In short, it runs like this:
as §6

Data set [17] deals with NIH3T3. Description: Cytotoxicity in mouse NIH/3T3 cells at 4 uM up to 15 days […]. Type of data set: cell-based. The following applies: nih3t3, 360 h. In short, it runs like this:
as §5

Data set [18] has as its system Nucleic Acid. Description: Ratio of Kapp for human d[G3(T2AG3)3] G-quadruplex DNA to Kapp for calf thymus duplex DNA. Type of data set: nucleic-acid assay. The method in brief: (§7)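 UV–vis absorption titration of ligand with preformed Hum21 G4DNA, or with calf thymus duplex DNA. Hypochromicity data were converted to Scatchard plots, and the apparent association constant was obtained by linear fitting.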

Data set [19] concerns Nucleic Acid. In words: Binding affinity to human d[G3(T2AG3)3] G-quadruplex DNA by UV-vis titration based assay. Type of data set: nucleic-acid assay. In short, it runs like this: as §7
Data set [20] concerns A549. In words: Cytotoxicity in human A549 cells at 4 uM up to 15 days […]. Type of data set: functional. In short, it runs like this:
as §5

Data set [21] deals with Nucleic Acid. Description: Binding affinity to human d[G3(T2AG3)3] G-quadruplex DNA in 100 mM KCl buffer by CD spectroscopy. Type of data set: nucleic-acid assay. In short, it runs like this: as §2

The source made the active and inactive calls. No cut-off for these calls is given here.

Telomerase reverse transcriptase, sequence (O14746 whole entry): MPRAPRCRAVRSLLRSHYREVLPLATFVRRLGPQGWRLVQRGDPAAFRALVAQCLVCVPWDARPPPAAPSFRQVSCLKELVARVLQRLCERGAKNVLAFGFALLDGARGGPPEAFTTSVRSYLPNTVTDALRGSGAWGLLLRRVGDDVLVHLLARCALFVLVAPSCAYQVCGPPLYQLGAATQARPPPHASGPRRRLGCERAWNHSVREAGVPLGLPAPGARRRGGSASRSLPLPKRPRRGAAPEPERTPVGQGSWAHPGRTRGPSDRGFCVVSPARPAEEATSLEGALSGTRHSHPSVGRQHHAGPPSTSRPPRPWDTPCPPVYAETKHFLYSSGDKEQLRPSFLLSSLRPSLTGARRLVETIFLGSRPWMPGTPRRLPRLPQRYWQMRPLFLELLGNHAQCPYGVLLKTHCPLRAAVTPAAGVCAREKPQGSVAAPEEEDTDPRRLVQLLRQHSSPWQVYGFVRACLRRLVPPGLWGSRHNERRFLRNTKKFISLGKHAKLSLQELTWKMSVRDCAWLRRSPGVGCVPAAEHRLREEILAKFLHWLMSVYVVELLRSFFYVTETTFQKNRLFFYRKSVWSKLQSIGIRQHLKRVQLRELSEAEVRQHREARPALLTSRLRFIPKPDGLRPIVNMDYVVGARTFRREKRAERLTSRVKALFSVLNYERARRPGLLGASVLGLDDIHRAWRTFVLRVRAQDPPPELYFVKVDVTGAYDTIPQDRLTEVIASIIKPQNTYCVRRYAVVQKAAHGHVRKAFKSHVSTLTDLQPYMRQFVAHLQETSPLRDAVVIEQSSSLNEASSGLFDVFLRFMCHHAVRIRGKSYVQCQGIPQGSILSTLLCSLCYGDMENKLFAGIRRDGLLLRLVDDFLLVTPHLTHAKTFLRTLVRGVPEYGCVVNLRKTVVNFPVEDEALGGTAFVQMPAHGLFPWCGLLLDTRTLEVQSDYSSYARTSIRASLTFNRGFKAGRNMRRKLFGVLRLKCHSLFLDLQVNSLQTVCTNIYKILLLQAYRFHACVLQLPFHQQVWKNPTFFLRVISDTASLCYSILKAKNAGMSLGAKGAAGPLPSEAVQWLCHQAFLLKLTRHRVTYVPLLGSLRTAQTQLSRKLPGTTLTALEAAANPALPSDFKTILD

In general, ΔTm refers to the change in melting temperature against a reference sample. The IC50 is the midpoint of a concentration-inhibition curve. High values mean weaker potency in that assay, low ones greater potency in that assay. On to `OCCN1CCN(c2ccc3nc(-c4ccc5c(c4)CN4CN5Cc5cc(-c6nc7ccc(N8CCN(CCO)CC8)cc7[nH]6)ccc54)[nH]c3c2)CC1`, for which the result in the data set with Nucleic Acid [1], in the data set on Nucleic Acid [4], in the data set on HEK-293T, in the data set on Nucleic Acid [10], in the data set on HeLa [11] and with Nucleic Acid [12] was Active. For the same molecule, the outcome with HeLa [14], in the data set on A549 [16], in the data set on A549 [20] and in the data set on Nucleic Acid [21] was Active. Further, the outcome in the data set with Nucleic Acid [2], in the data set with Nucleic Acid [5] and in the data set with Nucleic Acid [9] was inactive. Moreover, the thermal shift (ΔTm) was found to be 10 °C with Nucleic Acid [3], 9.5 °C in the data set on Nucleic Acid [6], 17 °C in the data set on Nucleic Acid [7] and 11 °C in the data set on Nucleic Acid [15]. In data set [8], this molecule yielded an IC50 of 14.5 µM. For the same molecule, the Activity result with HEK293 is “Toxic”; with NIH3T3 [13], “Toxic”; with NIH3T3 [17] it was “Toxic”; in the data set with A549 [20] (record 2) it was 100%. For the same molecule, the Ratio in the data set with Nucleic Acid [18] was determined as 100. This molecule also returned a Kapp with Nucleic Acid [19] of 4.2 ×10⁵ /M.

For `CN1CCN(c2ccc3nc(-c4ccc5c(c4)CN4CN5Cc5cc(-c6nc7ccc(N8CCN(C)CC8)cc7[nH]6)ccc54)[nH]c3c2)CC1`, the result with Nucleic Acid [1], in the data set with Nucleic Acid [4], with HEK-293T, in the data set on Nucleic Acid [10], with HeLa [14] and with A549 [16] was Active. Further, the result with Nucleic Acid [21] was Active. Also, the result in the data set with Nucleic Acid [2], in the data set with Nucleic Acid [5], with Nucleic Acid [9] and in the data set with Nucleic Acid [12] was inactive. The ΔTm in the data set with Nucleic Acid [3] turned out to be 8 °C; in the data set with Nucleic Acid [6], 9.3 °C; in the data set on Nucleic Acid [7] it was 15 °C; in the data set with Nucleic Acid [15], 9 °C. Inhibition in data set [8] was half-maximal at 34.7 µM (IC50). The Activity entry with HEK293 is recorded as “Toxic”; with HeLa [11], 100%; in the data set with NIH3T3 [13], “Toxic”; in the data set on NIH3T3 [17] it was “Toxic”; in the data set on A549 [20] it was 100%. Besides, the Ratio in the data set on Nucleic Acid [18] is 100. For the same molecule, the Kapp in the data set on Nucleic Acid [19] stood at 1.4 ×10⁵ /M.

These data come from ChEMBL document CHEMBL2169774, “Stabilization and structural alteration of the G-quadruplex DNA made from the human telomeric repeat mediated by Tröger's base based novel benzimidazole derivatives” (J Med Chem, 2012).
